Assay: Toxicity liver stage against HepG2, at 10uM
Type: cell-based
Parameters: test concentration 10 uM, cell line HepG2-A16-CD81EGFP
Conditions: human, HepG2-A16-CD81EGFP cells; read-out: INHIBITION
In short: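 Uninfected HepG2-A16-CD81EGFP cells, 3 × 10^3 per well, 1536-well, plated on prespotted compound at 10 μM final, parasite-free screening media added to match infected plates; puromycin 10 μM positive, DMSO 0.5% negative; run in parallel with 48 h PbLuc assay at 37 °C, 5% CO2; viability by CellTiter-Glo luminescence, normalized to controls.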

Structure (SMILES)	cytotoxicity at 10 µM
Cc1cccc2c1OCCC2NCc1c(C)nn(C)c1N(C)C (stereo unspecified)	-5.72%
CCOC[C@H]1CC[C@H]2[C@H](CCN2C(=O)c2cnccn2)O1	2.22%
Cc1nn(Cn2ccc(C(=O)N3CCCC3)n2)c(C)c1Cl	0.748%
N#Cc1ccnc(N2CCN(Cc3cccc(F)c3)CC2)c1	0.795%
O=c1cc(CN2CCCC(CCc3c(F)cccc3F)C2)[nH]c(=O)[nH]1 (stereo unspecified)	-3.88%
CO[C@@H]1CCN(Cc2cccs2)[C@@H]2CN(Cc3ccncc3)C[C@@H]21	3.93%
Cc1ccccc1CC(=O)N1C[C@@H]2CC[C@H]1CN(Cc1cccnc1)C2	-2.36%
Cc1ncc(C(=O)NCCOc2ccccc2F)c(C)n1	24.8%
CC1COc2ccccc2N1C(=O)c1cscn1 (stereo unspecified)	11.5%
CC(C)S(=O)(=O)C(C)C(=O)NCc1ccccc1OCc1ccccc1 (stereo unspecified)	18.8%
CS(=O)(=O)c1ccc(OCCNCc2cccc(F)c2)cc1	-9.06%
CO[C@@H]1CC[C@H]2[C@H]1OCCN2Cc1ccccn1	1.06%
Cc1cccc(C(=O)N2C[C@@H]3OCCN(C(C)C)[C@@H]3C2)n1	-9.2%
c1csc(-c2noc(CN3CCCCC3Cn3cccn3)n2)c1 (stereo unspecified)	-15.4%
Cc1cccc(Nc2cccc(C3CCCN(Cc4ncc[nH]4)C3)n2)n1 (stereo unspecified)	-24.1%
Cc1cc(N2CCC(O)(CN(C)C(=O)CCN)CC2)c2cnccc2n1	-3.3%
CN1CCCN(C(=O)c2cnsn2)c2cc(F)ccc21	-4.03%
CCc1nnc(CN(C)c2nc(C(C)C)nc3c2cnn3C)o1	-9.52%
Cc1ccc(CNCc2cccc(NC(=O)CCN3CCOCC3)c2)s1	-1.91%
C[C@@H]1CN(C(=O)CCc2nncn2C)CC[C@@]1(O)C1CCC1	-6.65%
Cc1nc(CN2CCCC(NCc3ccsc3)C2)no1 (stereo unspecified)	0.504%
c1cnnc(N2CCCC2CNc2ncnc3sccc23)c1 (stereo unspecified)	-12.9%
CCc1ncc(C(=O)N2CC(Oc3ccccc3Cl)C2)cn1	45.7%

Structure (SMILES)	cytotoxicity at 10 µM
O=C(c1cccn1Cc1cccs1)N1CCC(C(=O)N2CCCC2)CC1	-1.23%
CNc1nc(CNC(=O)Nc2ccc(SC)c(F)c2)cs1	-5.75%
c1cnc(NC[C@@H]2CCC[C@@H]3CN(Cc4cc[nH]n4)C[C@@H]32)nc1	-13.1%
CC(=O)N1CC2(CCN(Cc3ccc(Cl)cc3)CC2)Cc2ccccc21	14.2%
CCS(=O)(=O)c1ccc(N2CCC(NC(=O)CC3CCCC3)CC2)cc1	22.7%
Cc1cs/c(=N\C(=O)Cn2nc(N3CCSCC3)ccc2=O)[nH]1	2.33%
CC(C)CN1C(=O)CC[C@H]2CN(C(=O)Cn3ccccc3=O)CC[C@H]21	-7.37%
COCCNC(=O)c1nn(-c2cccc(C(C)C)c2)cc1O	-2.35%
COC(C)C(=O)N(CC(N)=O)Cc1cccc(Oc2ccccc2)c1 (stereo unspecified)	1.46%
Cc1n[nH]c2ncc(CNC3CCN(Cc4ccccn4)CC3)cc12	7.14%
COCCN1C[C@@H]2CN(Cc3ccc(C)s3)CCC[C@]2(C(=O)O)C1	-96.8%
CSCCC(NC(=O)c1nc(SC)ncc1Cl)C(=O)O (stereo unspecified)	-8.77%
CCC(C)Oc1cc(C(=O)Nc2nc(C)ns2)ccn1 (stereo unspecified)	-1.02%
CN(C)Cc1cc(=O)n2c(n1)CN(CC1CC1)CCC2	5.71%
COc1ccccc1C1(CNCc2cccc(O)c2)CCOCC1	9.18%
COc1ccccc1-n1nc(C(C)C)nc1Cc1nnc(N)s1	6.48%
CC(C)NC(=O)N1CCN(Cc2ccccn2)CC2(CC(=O)N(C)C2)C1 (stereo unspecified)	2.79%
CC(C)(C)c1noc(CCC(=O)N2CCN(Cc3ccc(Cl)s3)CC2)n1	3.36%
NC(=O)C(Cc1ccccc1)NS(=O)(=O)Cc1ccccc1F (stereo unspecified)	-13%
O=C(c1ccccc1)N1CCC2(CC1)CNc1c(F)cccc12	7.33%
NC(=O)N1CCC2(CC1)CN(c1ccsc1)C(=O)CO2	10.7%
CCN1C[C@H]2[C@@H](C1)N(S(=O)(=O)c1cccnc1)CC[C@H]2OC	-1.78%
c1cnc(C2CCCN(Cc3ccsc3)C2)cn1 (stereo unspecified)	-5.67%

Structure (SMILES)	cytotoxicity at 10 µM
c1cnn(CC2CCCCN2Cc2nc(-c3ccoc3)no2)c1 (stereo unspecified)	-5.22%
Cn1cc(-c2nnn3c2COC(CNCc2ccccn2)C3)cn1 (stereo unspecified)	0.298%
CN(C)C(=O)CN1CCC2(COCc3cnc(-c4cccnc4)nc32)C1 (stereo unspecified)	-115%
CCC(NC(=O)c1ccoc1)c1ccccc1OCC(=O)N1CCCC1 (stereo unspecified)	-4.31%
CCOCCC(=O)N1CCCC(CO)(CC2CC2)C1 (stereo unspecified)	7.58%
O=C(c1ccoc1)N1CCCC2(CCC(=O)N2Cc2ccncc2)C1 (stereo unspecified)	-3.55%
CC(C)(C)N1CC(C(=O)N2CCN(CCc3ccccc3)CC2)CC1=O (stereo unspecified)	23.4%
O=C(c1ccc(O)nc1)N1Cc2ccccc2OC2(CCOCC2)C1	-44.2%
Cc1cccc(C(C(=O)NCC2(O)CCCCC2)N(C)C)c1 (stereo unspecified)	-8.82%
Cc1cnc(N2CCC3(CCCN(c4ncc(F)cn4)C3)C2)nc1 (stereo unspecified)	-124%
CNc1ccc(CC2CCCN(C(=O)c3cnco3)C2)nn1 (stereo unspecified)	-8.55%
CN(C)c1ccc(C(=O)NCCCc2ccccn2)cn1	-54%
OCC(CO)N1CCCC(Cc2ccnc(Nc3ccccn3)c2)C1 (stereo unspecified)	-13.5%
CCCn1nnnc1CN(CC)CC1COc2ccccc2O1 (stereo unspecified)	13.3%
Cc1[nH]ncc1CCCNC(=O)N1CCC(CC(N)=O)CC1	5.45%
CC(=O)c1ccc(N2CCN(C(=O)NCc3cc[nH]n3)CC2)cc1	-2.17%
CCc1cc(-c2nccn2-c2ccccc2CN2CCOCC2)on1	-7.91%
CC(C)N1CCOCC2(CCCN(C(=O)CCc3cccnc3)C2)C1 (stereo unspecified)	2.66%
CS(=O)(=O)NCCC(=O)NC1(c2ccc(F)cc2)CCCC1	-1.1%
Cc1ccc(CC2CCCN(S(C)(=O)=O)C2)nc1 (stereo unspecified)	-8.58%
CCOC(C)c1nc(Cn2cc(C)cn2)cs1 (stereo unspecified)	5.52%
COc1ccccc1CN(Cc1nc(Cc2ccccc2)no1)C1CC1	9.54%
COCCNC(=O)C1(c2ccc(C)c(OC)c2)CCCC1	-3.21%

Structure (SMILES)	cytotoxicity at 10 µM
COc1ccc(Cl)cc1NCC(=O)NCCc1ccccn1	-8.26%
Cc1csc(CNC(=O)N2CCCC(c3nncn3C)C2)n1 (stereo unspecified)	-18.3%
N#Cc1ccccc1OCCN1CCCCC1Cn1cncn1 (stereo unspecified)	-6.04%
O=C(Nc1ccccc1F)N(CCO)CCOCC(F)(F)F	1.1%
Cc1nc2ccn(C(C)C)c(=O)c2cc1C(=O)O	-43.6%
CCSCCNC(=O)c1cnc(-c2ccccc2)nc1O	-1.54%
O=C(NCC1CCOC1)Nc1ccc(Oc2ccc(F)cc2)nc1 (stereo unspecified)	-13.7%
Cc1cc(CN2CCOC(CNc3cccnn3)C2)no1 (stereo unspecified)	-18.4%
CO[C@H]1CN(C(=O)c2ccc3c(c2)OCO3)[C@@H]2COC[C@H]12	-142%
c1ccc(OCCNC2CCCN(Cc3noc(C4CC4)n3)C2)cc1 (stereo unspecified)	-13.6%
COCCOc1ccnc(-c2noc([C@@H]3CCCN3CC(C)(C)C)n2)c1	-12.7%
Cc1cnc(NC(=O)c2cccc(CN(C)Cc3snnc3C)c2)s1	16.3%
CCN(CCn1cccn1)Cc1nc(-c2cccc(C)c2)oc1C	0.0489%
CCn1cc(-n2cc3nc(N4CCN(C)CC4)[nH]cc-3c2=O)cn1	1.54%
O=C(NCc1nc2ccccc2[nH]1)c1cc2n(n1)CCCO2	-5.43%
O=C(NCCOc1ccc2c(c1)CCC2)N1CCS(=O)(=O)CC1	-1.71%
COCC(=O)N1CCCC2(COCCN(CCN(C)C)C2)C1 (stereo unspecified)	8.76%
CC(C)[C@@H]1CN(CC(=O)NCc2ccco2)C[C@H]1NS(=O)(=O)N(C)C	6.11%
CCCn1ncc(CN2CCCCC2CCCOC)c1C (stereo unspecified)	-15.2%
CN1CCOCC2(CCCN(C(=O)c3cn(C)cn3)C2)C1 (stereo unspecified)	8.47%
Cc1ccc(CN2CCC3(C2)C(=O)N(CC2CC2)c2ccccc23)s1 (stereo unspecified)	13.4%
CC(=O)N1CCN(CC=C(C)C)CC1	3.95%
Cc1cccc(C(=O)N2C[C@@H]3CCN(C(C)C)C[C@@H]3C2)c1	-2.16%

Structure (SMILES)	cytotoxicity at 10 µM
Cc1nc(CN2CCOC3(CCCC3)C2)no1	-6.65%
C[C@H](NC(=O)c1cnc(-c2ccccc2)nc1O)C(N)=O	7.06%
CC(=O)N(C)Cc1ccccc1NC(=O)N(C)CCc1cccs1	-10.4%
Cc1cccc(-c2ccc(C(=O)NCC(C)(C)C(N)=O)c(=O)[nH]2)c1	-10.5%
CCS(=O)(=O)c1ccc2oc([C@H]3CCN(Cc4cccnc4)C3)nc2c1	19.7%
CS(=O)(=O)N1CCC2(CC1)CC(NCC1CC1)c1ccccc12 (stereo unspecified)	-111%
Nc1nccc(NCc2cc3n(n2)CCCN(C2CCCCC2)C3)n1	-16%
CSc1ccc(CNC2(c3ccc(F)cc3)CCOCC2)cc1	-4.51%
Cc1ccc(OCC(=O)N2CCOCC(O)(CN3CCCC3)C2)cc1C (stereo unspecified)	-4.05%
O=C(NCCNc1cc(-n2cccc2)ncn1)c1cccs1	-2.56%
Cc1ccccc1-c1noc(CN2CCC(N3CCNC3=O)CC2)n1	11.6%
CC(C)S(=O)(=O)CC(=O)N(Cc1ccsc1)c1ccccc1	-5.24%
CC(C)CC(NC(=O)C1=CCCC1)C(=O)N1CCC(CO)CC1 (stereo unspecified)	8.23%
Cc1cc(N2CCC(CO)(CC3CCCCO3)CC2)nc2ccccc12 (stereo unspecified)	5.51%
Cc1nc(C2CCCN(C(=O)c3cnc(C)s3)C2)no1 (stereo unspecified)	4.31%
COCCN(Cc1cccc(C#N)c1)Cc1nc(C)no1	1.18%
COc1nc(C)c(C(=O)NCc2cc(N3CCOCC3)ncn2)s1	12.9%
Cc1oc(-c2cc(F)cc(F)c2)nc1CN1C[C@@H](C)NC[C@@H]1C	-1.66%
Cn1cc(NS(=O)(=O)CC2CCCCO2)cn1 (stereo unspecified)	-5.41%

Reference: ChEMBL document CHEMBL4513216, “Probing the Open Global Health Chemical Diversity Library for Multistage-Active Starting Points for Next-Generation Antimalarials” (ACS Infect Dis, 2020)
